# SMARCA2 act – SMARCA2 function activation, primary screen; MG213 cells, MMTV-luciferase reporter, dexamethasone, overnight; activation, % at 9.1 µM; 1% of 370,000 active; in the data active means activation above about 7.8%;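 further: 0% = vehicle wells and 100% = reference activator wells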
# Tb MetRS inh – Trypanosoma brucei MetRS inhibition | purified T. brucei MetRS, ATP depletion, Kinase-Glo luminescence | inhibition, % at 11.9 µM | 0.4% of 360,000 active;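 active means inhibition above a per-plate cutoff of the control wells' mean inhibition plus 3 SD, cut at about 5.5% in these data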;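 further: 0% = DMSO wells median and 100% = median of wells with control inhibitor compound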
#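 technique = Kinase-Glo luminescence, ATP depletion format | system = purified MetRS (methionyl-tRNA synthetase) enzyme from Trypanosoma brucei | timing = 15 min preincubation, 2 h reaction, all 25 °C | evaluation = percent inhibition versus plate control medians | dosing = single dose, 11.9 µM final nominal, 0.9% final DMSO | also added = substrates ATP, L-methionine and bulk Escherichia coli tRNA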
# Efflux pump inh – blocks antifungal efflux pumps in multiplex yeast assay; AID 485275; S. cerevisiae Candida pump triplex, Nile Red efflux; 0.44% of 330,000 active; inhibition, % at 10 µM;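 active means plate passing quality check with inhibition over a set limit, or well fluorescence over plate mean plus 4 SD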;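 further: Nile Red retained in pooled yeast measured as flow cytometry median fluorescence; 0% = buffer negative control and 100% = Enniatin B positive control; higher means more Nile Red kept so more efflux inhibition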
# TAG inh – triacylglycerol accumulation inhibition. H9c2 cells, Nile Red lipid (TAG) fluorescence; cells loaded with 200 µM oleic acid. inhibition, % at 12.5 µM. 0.66% of 230,000 active;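 active means pattern-corrected inhibition of lipid staining of at least 50% with the nuclear-stain viability signal not falling by more than 50%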;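 further: 0% = DMSO wells and 100% = triacsin C control wells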
# AHR activator – human AHR activation; 2.5% of 320,000 active; AHR-responsive luciferase reporter cells, luminescence; P35869; activation, % at 5 µM; in the data active means activation above about 47%;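 further: 0% = vehicle wells and 100% = reference agonist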
# Target sequence (P35869 whole entry, looked up): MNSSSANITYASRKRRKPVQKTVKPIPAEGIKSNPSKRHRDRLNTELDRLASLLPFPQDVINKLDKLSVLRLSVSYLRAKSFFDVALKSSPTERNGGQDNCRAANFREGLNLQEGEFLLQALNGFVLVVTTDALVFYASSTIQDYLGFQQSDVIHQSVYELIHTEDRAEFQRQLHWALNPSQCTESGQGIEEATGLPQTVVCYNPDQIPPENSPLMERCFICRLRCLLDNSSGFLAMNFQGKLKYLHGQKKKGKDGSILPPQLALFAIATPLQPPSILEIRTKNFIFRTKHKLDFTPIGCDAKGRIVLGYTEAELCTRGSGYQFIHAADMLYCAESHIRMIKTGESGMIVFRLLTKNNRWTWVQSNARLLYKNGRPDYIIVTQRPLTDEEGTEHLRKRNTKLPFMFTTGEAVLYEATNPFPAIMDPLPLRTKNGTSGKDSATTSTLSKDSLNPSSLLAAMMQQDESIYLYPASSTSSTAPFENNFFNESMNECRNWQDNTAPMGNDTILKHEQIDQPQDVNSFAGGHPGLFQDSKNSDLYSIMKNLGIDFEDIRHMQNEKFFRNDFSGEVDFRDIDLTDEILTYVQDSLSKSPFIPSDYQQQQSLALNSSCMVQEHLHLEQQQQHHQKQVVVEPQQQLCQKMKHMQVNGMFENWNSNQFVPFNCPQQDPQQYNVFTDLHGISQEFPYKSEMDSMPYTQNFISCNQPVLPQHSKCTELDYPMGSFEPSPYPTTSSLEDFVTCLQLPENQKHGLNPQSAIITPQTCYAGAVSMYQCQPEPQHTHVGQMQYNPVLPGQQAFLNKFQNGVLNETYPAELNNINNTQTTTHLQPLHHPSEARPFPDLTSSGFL
# Yeast cmpd fluor – compound fluorescence in yeast efflux pump counter-screen; shares compounds with Efflux pump inh; S. cerevisiae AD/pABC3, flow cytometry; fluorescence ratio to DMSO, % at 10 µM; 4% of 1,700 active; AID 588517;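 active means fluorescence ratio to DMSO above its plate's cutoff, the plate mean ratio plus 5 SD, cut at about 210% in these data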;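 further: unstained yeast with no Nile Red so the signal is compound autofluorescence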
# CaMdr1 efflux inh – blocks the Candida albicans Mdr1 efflux pump in yeast. inhibition, % at 10 µM. S. cerevisiae AD/CaMDR1, Nile Red efflux, flow cytometry. shares compounds with Efflux pump inh. 1% of 1,700 active; in the data active means inhibition above about 26%;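 further: 0% = DMSO vehicle and 100% = reference inhibitor; higher means more Nile Red retained so more efflux inhibition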
# CaCdr2 efflux inh – blocks the Candida albicans Cdr2 efflux pump in yeast. shares compounds with Efflux pump inh. S. cerevisiae AD/CaCDR2, Nile Red retention, flow cytometry. Nile Red retention ratio vs DMSO, % at 10 µM. 4% of 1,700 active; in the data active means Nile Red retention ratio vs DMSO above about 190%;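 further: higher ratio means more blocking of Cdr2 efflux of the dye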
# CaCdr1 efflux inh – blocks the Candida albicans Cdr1 efflux pump in yeast; shares compounds with Efflux pump inh; inhibition, % at 10 µM; 1% of 1,700 active; S. cerevisiae AD/CaCDR1, Nile Red efflux, flow cytometry;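 active means inhibition above the screen-wide mean plus twice its standard deviation, cut at about 32% in these data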
# An asterisk follows results filed as active; x = no result shown. A selection: hits, their analogues and other compounds. The true share with any hit is near 4.1%.
SMILES,SMARCA2 act,Tb MetRS inh,Efflux pump inh,TAG inh,AHR activator,Yeast cmpd fluor,CaMdr1 efflux inh,CaCdr2 efflux inh,CaCdr1 efflux inh
COc1cccc(OC(C)CCN2CCC(C(O)(c3ccccc3)c3ccccc3)CC2)c1 (stereo unspecified),-3,x,x,x,x,x,x,x,x
COc1ccc(NC(=O)C(=O)NCc2ccncc2)c(OC)c1,1,-1,0,-15,-1,x,x,x,x
CCOC(=O)c1ccccc1NS(=O)(=O)c1ccccc1F,3,-1,5.9*,x,2,100,0,89,0
Clc1ccc(CSc2nnc(-c3cccs3)o2)cc1Cl,4,x,x,x,x,x,x,x,x
O=C(Nc1nnc(-c2ccc(F)cc2)s1)Nc1ccccc1F,-1,0,0.8*,5,-1,102,0,108,0
COc1cc(CNC(C)(C)CO)cc(Br)c1OCc1ccc(Cl)cc1,-1,-1,6.4*,x,0,104,0,108,0
Cc1cc(=O)oc2cc(OC(C(=O)O)c3ccccc3)ccc12 (stereo unspecified),0,-2,1.1*,x,0,101,0,87,0
COc1ccc(-c2cc(=O)c3ccccc3[nH]2)cc1,1,0,0,-76,38,x,x,x,x
O=C1NC(=S)S/C1=C\c1ccc(SCc2ccco2)o1,x,1,4.7*,x,3,125,0,157,0
Cc1ccc(C)n1-c1ccc(N2CCOCC2)nc1,x,0,12*,x,9,99,0,88,0
CC(C)[C@H](NS(=O)(=O)c1ccc2c(c1)OCCO2)C(=O)OCC(=O)Nc1cccc(Cl)c1Cl,-1,-1,16*,4,2,115,0,97,0
O=C(CNS(=O)(=O)c1cccc2ccccc12)N1CCN(c2ncccn2)CC1,-5,x,x,x,x,x,x,x,x
O=C(CN1C(=O)CC(c2ccco2)Sc2ccccc21)NCc1ccc2c(c1)OCO2 (stereo unspecified),x,-1,9.8*,x,0,82,0,87,0
CCOC(=O)c1cccc(NC(=O)CN(C)S(=O)(=O)c2cc3ccccc3s2)c1,-7,x,x,x,x,x,x,x,x
C#CCNC(=O)C[C@H]1C(=O)N(Cc2ccc(OC)cc2)C2=CCCCC[C@@]21C(=O)OC,0,x,x,x,x,x,x,x,x
CCOC(=O)[C@@]12CN(C(=O)OC(C)(C)C)CC=C1N(Cc1ccc(OC)cc1)C(=O)[C@H]2CC(=O)N1CCCC1,2,x,x,x,x,x,x,x,x
O=C1NC(=S)SC1=Cc1ccccc1Cl,-3,0,x,7,x,x,x,x,x
COCc1cc(N2CCN(C(=O)OC(C)(C)C)C[C@@H]2C)ccc1Br,-3,x,x,x,x,x,x,x,x
COc1cc(OC)c(OC)cc1/C=N/NC(=O)C[n+]1ccccc1,1,0,7.6*,5,2,93,0,83,0
O=c1[nH]c(C2CCN(S(=O)(=O)c3ccc4c(c3)OCCO4)CC2)nc2c1nnn2Cc1ccc(F)cc1,-4,0,2,x,-1,94,0,102,0
O=C(NC(=S)Nc1ccccc1N1CCOCC1)c1ccc(-c2cccc(Cl)c2)o1,-4,0,11*,x,8,105,0,89,0
COc1ccc(-c2noc(C3CCCN(C(=O)Nc4ccc(Cl)cc4)C3)n2)cc1 (stereo unspecified),-1,x,x,x,x,x,x,x,x
Cc1sc2ncnc(SC(C)C(=O)N3c4ccccc4Sc4ccccc43)c2c1C (stereo unspecified),-1,0,15*,x,1,103,0,83,0
CCCCN1C(N)=NC[C@H]1Cc1ccc(O)cc1,-1,0,0,10,-1,99,0,101,0
Cn1cc(C(c2ccccn2)c2cn(C)c3ccccc23)c2ccccc21,1,0,57*,-21,17,88,86*,103,32*
SMILES,SMARCA2 act,Tb MetRS inh,Efflux pump inh,TAG inh,AHR activator,Yeast cmpd fluor,CaMdr1 efflux inh,CaCdr2 efflux inh,CaCdr1 efflux inh
Cc1ccc(CCNC(=O)CCCn2nc(C)c3c(C)n(-c4ccc(C)cc4)nc3c2=O)cc1,-5,-1,-1,x,0,224,0,104,0
CN(Cc1ccccc1)C(=O)OCc1cn(Cc2c(F)cccc2F)nn1,-2,x,x,x,x,x,x,x,x
COCCNc1nc(NCCNC(C)=O)c2sc(-c3ccccc3)cc2n1,6,1,x,10,x,x,x,x,x
COc1ccc(Oc2nc(C)cc(C)c2C#N)cc1,1,-1,0,x,22,x,x,x,x
Cc1nn(C)cc1/C=N\NC(=O)c1csc2c1CCCC2,0,0,7.4*,12,17,109,0,106,0
Clc1ccc(Cl)c2sc(N3CCCC3)nc12,-2,0,0,4,26,x,x,x,x
COc1cc(C(C)=O)ccc1OCC(=O)Nc1ccc(Cl)c(S(=O)(=O)N2CCOCC2)c1,-4,0,1.0*,-14,-1,97,0,94,0
CCOC(=O)CC[C@@H]1CC[C@]2(CCCN(Cc3cccs3)C2)O1,1,x,x,x,x,x,x,x,x
CSCc1ccc(C(=O)NCCSc2ccc(Br)cc2)cc1,2,0,7.4*,x,15,93,0,87,0
CCCCC(=O)Nc1nn(CC)c2nc3c(C)cccc3cc12,-2,0,0,x,19,x,x,x,x
Cc1ccc(NC(=O)N2CC(C)OC(C)C2)cc1[N+](=O)[O-] (stereo unspecified),-2,x,x,x,x,x,x,x,x
COCO/C=C(\NC(C)=O)c1ccccc1,0,0,1.0*,3,0,115,0,104,0
COC(=O)[C@]12C[C@H](CC(=O)N3CCSCC3)C(=O)N(CCc3ccc(OC)c(OC)c3)C1=C[C@H](C1CCCC1)O[C@@H]2C,-2,x,x,x,x,x,x,x,x
Cn1cccc1/C=C1\SC(=Nc2ccc(O)cc2)NC1=O,3,0,0,43,10,x,x,x,x
CCOC(=O)c1c(C)c(C)n(Cc2cccc(OC)c2OC)c1C,-4,0,14*,x,4,97,0,87,0
C=CCN1C(=O)c2[nH]nc(-c3ccccc3)c2C1c1ccc(C)cc1 (stereo unspecified),-4,x,x,x,x,x,x,x,x
Cc1nn(C)c(Sc2ccccc2N)c1[N+](=O)[O-],2,0,0.9*,x,18,105,0,106,0
O=C(Cc1ccc(F)cc1)Nc1cc(S(=O)(=O)N2CCOCC2)ccc1N1CCCCC1,-2,0,x,-19,x,x,x,x,x
